“Also recorded” adds a separate entry of the source.
Legend:
[1] = test system: WT and mutant AT1Rs (p-ERK/t-ERK) in GqKO cells; assay: ERK phosphorylation Western blot, HEK293 GqKO cells, WT and mutant AT1Rs; type: cell-based, human; details: for ERK activation in GqKO cells: HEK293 GqKO cells vs WT cells, AngII 1 μM, TRV023 10 μM, Telm 10 μM
Outline: (§1)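 Receptor constructs (plasmid amounts adjusted to equalise receptor expression by radioligand binding) transfected with lipofectamine 2000 into cells grown in MEM with 10% FBS. […] RIPA lysis with protease/phosphatase inhibitors, 1 h at 4°C. SDS-PAGE/PVDF; phospho-ERK1/2 (1:1000) normalised to total ERK1/2 (1:2000).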

[2] = test system: AT1R C-terminal tail mutants (PROX, MID, DIST, NULL); assay: β-arrestin recruitment BRET assay, AT1R C-terminal tail mutants; type: cell-based, human; details: HEK293 cells, 10 min, 37 °C, N=5
[3] = test system: FLAG-tagged human WT AT1R; type: cell-based; details: AngII 1 μM, TRV023 10 μM, 10 min, N=5
Outline: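 Expi293F cells with inducible N-terminal FLAG-human AT1R (~2.5×10^6 density) were induced 30–36 h with doxycycline 4 µg/mL plus 5 mM butyrate, with expression checked by radioligand binding. […] Receptor was solubilized in MNG/CHS buffer with 1 µM losartan and PhosSTOP, purified on M1 anti-FLAG (EDTA/FLAG-peptide elution), TCA-precipitated, then reduced (TCEP) and alkylated (iodoacetamide) in 8 M urea/EPPS pH 8.5.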

[4] = test system: AT1R C-terminal tail mutants (PROX, MID, DIST, NULL); assay: Intramolecular FlAsH BRET; type: cell-based, human; details: HEK293 cells, 10 min, N=4
WT AT1R (p-ERK/t-ERK) = assay: ERK phosphorylation Western blot, HEK293 cells, WT AT1R; type: cell-based, human; details: AngII 1 μM, TRV023 10 μM, 10 min, N=8-9
Outline: as §1

[5] = test system: WT and mutant AT1Rs (nuclear ERK activity); assay: Nuclear ERK BRET; type: cell-based, human
AT1R mutants / GRK2 = assay: GRK2 recruitment BRET assay, AT1R mutants; type: cell-based, human; details: GRKΔ4 cells; AngII 1 μM, TRV023 10 μM; 5 min
Outline: (§2)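 GRK2/3/5/6-null HEK293 cells were PEI-transfected with WT or mutant AT1R-Rluc8 (DNA adjusted to match expression) plus 1 µg C-terminally YFP-tagged GRK2. After 24 h they were plated at 50,000/well in 2% FBS starvation MEM. […] Plates were read at 37 °C (530/480 nm), and net BRET was taken as ligand minus vehicle.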

AT1R / β-arrestin = details: receptor "pre-phosphorylated"; AngII vs TRV023; cited from earlier work
[6] = test system: AT1R mutants (Ca2+ response); assay: FLIPR Ca2+ assay, AT1R mutants; type: cell-based, human; details: HEK293T cells; AngII serial doses, 37 °C; AUC; n=5
Outline: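 HEK293T cells (500,000/well) were transfected 24 h after seeding with WT, or adjusted amounts of PROX or MID AT1R giving equal expression. Next day they were replated at 50,000/well overnight and loaded with Calcium 6 dye 2 h at 37 °C.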

[7] = test system: AT1R C-terminal tail mutants (p-ERK/t-ERK); assay: ERK phosphorylation Western blot, HEK293 cells, AT1R mutants; type: cell-based, human; details: 10 min, N=8-9
Outline: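 HEK293 cells in 6-well plates were lipofectamine 2000-transfected with WT or mutant AT1R, with DNA adjusted to matched expression. Medium was refreshed on day 1. […] RIPA lysates with protease/phosphatase inhibitors were run on SDS-PAGE/PVDF and probed for phospho-ERK1/2 (1:1000) versus total ERK1/2 (1:2000) overnight at 4 °C.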

[8] = test system: AT1R-PROX mutant (nuclear ERK activity); assay: Nuclear ERK BRET; type: cell-based, human; details: HEK293T cells; AngII 1 μM; 5 min; vs WT receptor
Outline: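 WT or mutant AT1R (DNA adjusted for expression) PEI-co-transfected with 50 ng nuclear-localised EKAR biosensor with a NanoLuciferase donor. After 24 h, replated at 50,000/well in starvation MEM with 0.5% FBS, ± PTX 200 ng/mL. […] Read at 37°C, 530/480 nm; net BRET = ligand minus vehicle.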

WT AT1R [9] = assay: β-arrestin recruitment BRET assay, WT AT1R; type: cell-based, human; details: HEK293 cells; WT AT1R-RLuc8, β-arrestin2-eGFP; 10 min, 37 °C; N=5
[10] = test system: AT1R C-terminal tail mutants (PROX, MID, DIST, NULL); assay: DiscoverX active endocytosis assay; type: cell-based, human; details: U2OS cells; β-arrestin2-EA; 3 h 37 °C; chemiluminescence; N=3
Outline: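 U2OS cells stably expressing β-arrestin2-EA and endosome-localized PK were transfected with WT or mutant AT1R, replated next day at 35,000 cells/well, and treated with ligands 3 h at 37 °C two days post-transfection. PathHunter detection reagents were added with 1 h RT incubation, then β-gal complementation chemiluminescence was read. Results are expressed as fold of untreated cells.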

AT1R mutants (Gq) = assay: G protein activation TRUPATH BRET assay; type: cell-based, human; details: AngII concentration response; any of the AT1R mutants
[11] = test system: AT1R C-terminal tail mutants (PROX, MID, DIST, NULL); assay: β-arrestin1 endocytosis BRET assay, AT1R mutants; type: cell-based, human; details: HEK293 cells; β-arrestin1-RlucII/FYVE; 25 min 37 °C; N=4
Outline: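 HEK293 cells coexpressing WT or mutant AT1R, β-arrestin1-RlucII and endosomal FYVE-eGFP were reseeded next day on poly-L-ornithine plates (~25,000/well). […] Coelenterazine 400a (5 µM final) was added 2 min before reading (410/80 and 515/30 nm). Results are given as fold of untreated BRET; N=4.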

WT AT1R [12] = assay: Intramolecular FlAsH BRET; type: cell-based, human; details: HEK293 cells, AngII 1 μM, TRV023 10 μM, 10 min, N=4
Outline: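 HEK293 cells were Fugene HD-cotransfected with 1.5 µg AT1R and 0.1 µg of each rLuc–β-arrestin2–FlAsH construct. At 48 h cells in HBSS were labeled with 2.5 µM TC-FlAsH (or mock) for 30 min at RT, washed in BAL buffer and plated at 100,000/well. […] Six readings were taken (440–480 / 525–585 nm). Net BRET was calculated after mock-label and vehicle subtraction; N=4.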

AT1R / GRKs = details: cited from earlier work
AT1R WT / GRK2 = assay: GRK2 recruitment BRET assay, WT AT1R; type: cell-based, human; details: GRKΔ4 cells; AngII 1 μM, TRV023 10 μM; 5 min
Outline: as §2

AT1R mutants / GRK3 = assay: GRK3 recruitment BRET assay, AT1R mutants; type: cell-based, human; details: GRKΔ4 cells; AngII 1 μM, TRV023 10 μM; 5 min
Outline: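 HEK293 cells lacking GRK2/3/5/6 PEI-transfected with WT or mutant AT1R-Rluc8 (DNA adjusted to equalise expression) and 1 µg GRK3-YFP (C-terminal tag). Replated after 24 h at 50,000/well in starvation MEM with 2% FBS. […] Read at 37°C, 530/480 nm; net BRET = ligand minus vehicle.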

Compound: CCCc1nc2c(C)cc(-c3nc4ccccc4n3C)cc2n1Cc1ccc(-c2ccccc2C(=O)O)cc1 [Telm, telmisartan]
- ERK activation in GqKO cells ([1]; 10 min, N=7-8): did not induce ERK activation

Compound: angiotensin II (DRVYIHPF; Angiotensin-2; UniProt P01019 25-32, looked up) [AngII]
- β-arrestin recruitment (net BRET), AT1R-DIST ([2]; AT1R-DIST mutant): robust β-arrestin recruitment
- reduction of β-arrestin recruitment, MID sites mutated ([2]; AT1R-MID mutant): 50%
- reduction of β-arrestin recruitment, PROX sites mutated ([2]; AT1R-PROX mutant): 50%
- phosphorylation in DIST region ([3]; DIST region): comparable amounts of phosphorylation in the DIST region
- phosphorylation in PROX region ([3]; PROX: Ser326, Ser328, Ser331, Thr332): The magnitude of increase was greatest in the proximal region of the tail; also recorded: the greatest increase in receptor phosphorylation occurred in the PROX region
- β-arrestin2 FlAsH profile, AT1R-DIST [4]: more comparable to that of the WT AT1R
- ERK phosphorylation (p-ERK/t-ERK) (WT AT1R (p-ERK/t-ERK)): significant increase in ERK phosphorylation
- nuclear ERK activation ([5]; HEK293T cells, AT1R WT and all AT1R mutants, AngII 1 μM, 5 min, net BRET): increase in ERK activation
- GRK2 recruitment, DIST mutant (AT1R mutants / GRK2): significantly impaired
- GRK2 recruitment, MID mutant (AT1R mutants / GRK2): significantly impaired
- GRK2 recruitment, PROX mutant (AT1R mutants / GRK2): robust recruitment
- allosteric interaction with β-arrestin (AT1R / β-arrestin): somewhat stronger allosteric interaction with β-arrestin than does TRV023
- EC50 of Ca2+ response [6]: no difference in EC50
- maximal Ca2+ response, AT1R-PROX [6]: reduced maximal Ca^2+ response
- ERK phosphorylation, AT1R-MID ([7]; AT1R-MID vs WT AT1R): somewhat higher activation of ERK phosphorylation
- ERK phosphorylation, all phosphorylation-deficient mutants ([7]; AngII 1 μM, TRV023 10 μM): largely similar to that of the WT AT1R
- nuclear ERK response, PROX mutant [8]: significantly impaired ERK response compared to WT receptor
- β-arrestin recruitment (net BRET) (WT AT1R [9]): robust β-arrestin recruitment
- AT1R internalization: requirement of DIST phosphorylation [10]: largely dispensable
- AT1R internalization: requirement of PROX and MID phosphorylation [10]: required for AT1R internalization
- EC50 of G protein activation, AT1R mutants (AT1R mutants (Gq)): No difference in EC50
- AT1R internalization: requirement of DIST phosphorylation [11]: largely dispensable
- β-arrestin2 conformation, six FlAsH sensor profile (WT AT1R [12]): distinct β-arrestin conformations
- FlAsH4 BRET signal (WT AT1R [12]; Telm 10 μM): significant decrease in BRET compared to the shape profile induced by Telm
- GRK recruitment (AT1R / GRKs): recruits GRK2/3 and GRK5/6
- GRK2 recruitment, AT1R WT (AT1R WT / GRK2): robust recruitment
- ERK activation in GqKO cells ([1]; 10 min, N=7-8): substantially lower in GqKO cells compared to WT cells
- ERK activation in GqKO cells, PROX mutant ([1]; HEK293 GqKO cells, AT1R-PROX, 10 min, N=7-8): most impairment relative to WT cells; also recorded: more substantially diminished in cells lacking Gq
- GRK3 recruitment, MID mutant (AT1R mutants / GRK3): impaired in response to TRV023, but not AngII

Compound: pertussis toxin [PTX]
- PTX block of AngII-stimulated nuclear ERK ([5]; PTX 200 ng/mL pretreatment, stimulated by AngII, WT and mutant receptors): about 50%
- PTX block of TRV023-stimulated nuclear ERK ([5]; PTX 200 ng/mL pretreatment, stimulated by TRV023, WT and mutant receptors): about 50%
- inhibition of AngII-induced ERK activation by PTX ([1]; GqKO cells, PTX pretreatment before AngII, WT and mutant AT1Rs): largely blocked AngII-induced ERK activation

— publication PMC11443182 (Science signaling, 2024)
